7 compounds from ChEMBL document CHEMBL1127688, “Guaiacoxypropanolamine derivatives of capsaicin: a new family of beta-adrenoceptor blockers with intrinsic cardiotonic properties” (J Med Chem, 1994) can be followed below.

Structures are written as SMILES.

The subject of test [1] is Rattus norvegicus. Put plainly: Minimum dose of iv injection that shows vagus reflex and a heart rate decrease of 50 beats/min in non-vagotomized rats. It is filed as functional. Summed up:
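Non-vagotomized rats given increasing iv doses. The value is the lowest dose (mg/kg) that elicits a vagus reflex with a heart-rate fall of 50 beats/min. Compounds were scored ineffective if no such response occurred below 3 mg/kg. n = 8.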

Test [2] deals with Rattus norvegicus. Put plainly: Change in blood pressure was tested by inducing ia injection at a dose 0.1 mg/kg in rat. Type of test: functional. The following applies: route intra-arterial.
Test [3] has as its system Rattus norvegicus. The test can be described thus: Change in blood pressure was tested by inducing ia injection at a dose 0.01 mg/kg in rat. Type of test: functional. Particulars: route intra-arterial. The procedure, abridged: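 Urethane-anaesthetised normotensive Wistar rats; single intra-arterial bolus via the superficial epigastric artery. Read-out is the depressor change in systemic blood pressure in mmHg. Data are means ± SE, n = 8, analysed by ANOVA.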

The subject of test [4] is Rattus norvegicus. The test can be described thus: Blood pressure of the urethane-anesthetized normotensive Wistar rat was tested 10 min after inducing the compound on dose of 1.0 mg/kg. It is filed as functional. The procedure, abridged: (§1)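 Urethane-anesthetized normotensive Wistar rats given a single iv injection at 1.0 mg/kg. Blood pressure (mmHg) and heart rate (beats/min) recorded, and the change reported at 5, 10, 15, 30 and 60 min after dosing. Saline-injected controls. Mean ± SE, n = 8. Significance versus saline by analysis of variance.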

Test [5] concerns Rattus norvegicus. The test can be described thus: Heart rate of the urethane-anesthetized normotensive Wistar rat was tested 10 min after inducing the compound on dose of 1.0 mg/kg. It is filed as functional. The procedure, abridged: as §1
Test [6] is filed under the species Cavia porcellus. The test can be described thus: Positive chronotropic effect was evaluated on atrial muscles of the guinea pig. Type of test: functional, Muscle tissue.
The test system of test [7] is Rattus norvegicus. The test can be described thus: Blood pressure of the urethane-anesthetized normotensive Wistar rat was tested 30 min after inducing the compound on dose of 1.0 mg/kg. It is filed as functional. The procedure, abridged:
as §1

The subject of test [8] is Rattus norvegicus. The test can be described thus: Blood pressure of the urethane-anesthetized normotensive Wistar rat was tested 5 min after inducing the compound on dose of 1.0 mg/kg. Type of test: functional. The procedure, abridged:
as §1

Test [9] has as its system Rattus norvegicus. Put plainly: Heart rate of the urethane-anesthetized normotensive Wistar rat was tested 30 min after inducing the compound on dose of 1.0 mg/kg. Type of test: functional. The procedure, abridged:
as §1

Test [10] relates to Rattus norvegicus. The test can be described thus: Blood pressure of the urethane-anesthetized normotensive Wistar rat was tested 60 min after inducing the compound on dose of 1.0 mg/kg. Type of test: functional. Summed up:
as §1

Test [11] relates to Rattus norvegicus. Put plainly: Blood pressure of the urethane-anesthetized normotensive Wistar rat was tested 15 min after inducing the compound on dose of 1.0 mg/kg. It is filed as functional. The procedure, abridged: as §1
The test system of test [12] is Rattus norvegicus. Put plainly: Heart rate of the urethane-anesthetized normotensive Wistar rat was tested 5 min after inducing the compound on dose of 1.0 mg/kg. It is filed as functional. Summed up: as §1
For test [13], the species on record is Cavia porcellus. The test can be described thus: Positive inotropic effect was evaluated on atrial muscles of the guinea pig. Type of test: functional, Muscle tissue.
For test [14], the system named is Rattus norvegicus. The test can be described thus: Heart rate of the urethane-anesthetized normotensive Wistar rat was tested 15 min after inducing the compound on dose of 1.0 mg/kg. It is filed as functional. The procedure, abridged: as §1
Test [15] relates to Rattus norvegicus. Put plainly: Heart rate of the urethane-anesthetized normotensive Wistar rat was tested 60 min after inducing the compound on dose of 1.0 mg/kg. Type of test: functional. The procedure, abridged:
as §1

[16] abbreviates: Cavia porcellus, Muscle tissue, read-out: pA2 (converted).

Turning to `CCCCCCCCC(=O)NCc1ccc(OCCN(CC)CC)c(OC)c1`, the Dose in the test on Rattus norvegicus [1] came out at 0.5 mg/kg. The compound further came in with a BP in the test on Rattus norvegicus [2] of -15 mmHg.
The compound `COc1cc(CNC(=O)CCCC/C=C/C(C)C)ccc1O` [CAPSAICIN] registered a Dose with Rattus norvegicus [1] of 0.001 mg/kg. For the same compound, in the test on Rattus norvegicus [3], the BP is recorded as -49.5 mmHg.
On to `CCCCCCCCC(=O)NCc1ccc(OCCN(C)C)c(OC)c1`, for which the Dose with Rattus norvegicus [1] turned out to be 0.5 mg/kg. The compound further displayed a BP in the test on Rattus norvegicus [2] of -21.6 mmHg.
For `CCCCCCCCC(=O)NCc1ccc(OCCO)c(OC)c1`, in that order: 0.3 mg/kg and -44.2 mmHg.
`CCCCCCCCC(=O)NCc1ccc(OCC(O)CNCCCC)c(OC)c1` (centres undefined): the BP with Rattus norvegicus [4] is -1.22 mmHg; with Rattus norvegicus [7], 0.11 mmHg; in the test with Rattus norvegicus [8] it was -0.22 mmHg; in the test on Rattus norvegicus [10] it was 3.33 mmHg; with Rattus norvegicus [11], -1.22 mmHg. Moreover, the HR with Rattus norvegicus [5] is given as -33.78 beats min-1; with Rattus norvegicus [9], -15.33 beats min-1; in the test on Rattus norvegicus [12] it was -40 beats min-1; in the test on Rattus norvegicus [14], -26.22 beats min-1; in the test on Rattus norvegicus [15], -3.67 beats min-1. The Kb in the test filed under Cavia porcellus [6] (setting [16]) is 58.9 nM; in the test filed under Cavia porcellus [13] (setting [16]) it was 53.7 nM.
In the case of `CCCCCCCCC(=O)NCc1ccc(O)c(OC)c1` [NONIVAMIDE], in the test with Rattus norvegicus [1], the Dose was 0.005 mg/kg. This compound had a BP in the test on Rattus norvegicus [3] of -28.3 mmHg.
On to `CCCCCCCCC(=O)NCc1ccc(OCC(O)CNCCC)c(OC)c1` (stereo in doubt; 8), for which the BP in the test with Rattus norvegicus [4] (1 mg/kg) is -2.56 mmHg; with Rattus norvegicus [7] (1 mg/kg), -2.44 mmHg; with Rattus norvegicus [8] (1 mg/kg), -1.78 mmHg; in the test on Rattus norvegicus [10] (1 mg/kg), -0.56 mmHg; in the test with Rattus norvegicus [11] (1 mg/kg), -3.11 mmHg. Moreover, the HR was -35.33 beats min-1 in the test on Rattus norvegicus [5] (1 mg/kg); -14.11 beats min-1 with Rattus norvegicus [9] (1 mg/kg); -42.56 beats min-1 in the test with Rattus norvegicus [12] (1 mg/kg); -32 beats min-1 with Rattus norvegicus [14] (1 mg/kg); -6.89 beats min-1 with Rattus norvegicus [15] (1 mg/kg). Further, the pA2 in the test filed under Cavia porcellus [6] is recorded as 6.79; in the test filed under Cavia porcellus [13], 7.75.
